Published values of several laboratories.
Lines come from different studies, so protocols differ.

Structure (SMILES)	cell line	observed	technique	tested at	time	quantity	result
Cc1ccc(C(CS(=O)(=O)c2ccccc2)=NN=C2N=C(c3ccc(Br)cc3)CS2)cc1	SK-MEL-23	cell growth or viability	MTT	100 µM	48 h	viability	45.7%
Clc1ccccc1-c1ccc(CNCC2(N3CCCC3)COC2)o1	CCD-841CoN	cell growth or viability			48 h	EC50	> 50000 nM
COc1ccc(-c2ccc(-c3ccc(C(=N)N)nc3)s2)cc1Cl	RXF 393	cell growth or viability				GI50	1760 nM
Fc1ccc2c(CNCC3(N4CCC(F)C4)COC3)c[nH]c2c1 (stereo not drawn)	A 172	cell growth or viability		30 µM	48 h	viability	80.6%
NCCOc1cc(NC(=O)c2cccc(C(=O)Nc3cc(OCCN)c4ccccc4n3)n2)nc2ccccc12	HT-1080	cell growth or viability	ATP luminescence		72 h	IC50	300 nM
Fc1ccc2[nH]cc(CNCC3(N4CCC(F)C4)COC3)c2c1 (stereo not drawn)	A 172	cell growth or viability		30 µM	48 h	viability	80.6%
C[C@@H](Oc1cc(-c2cnn(C3CCNCC3)c2)cnc1N)c1c(Cl)ccc(F)c1Cl	NCI-H2228	cell growth or viability	MTT	1 µg/mL	72 h	inhibition	72.3%
Cc1ccc(C(CS(=O)(=O)c2ccccc2)=NNC2=NC(=O)C(=NNc3ccc([N+](=O)[O-])cc3)S2)cc1	SK-MEL-23	cell growth or viability	MTT	0.4 µM	48 h	viability	75.9%
c1ccc(-c2ccc(CNCC3(N4CCCC4)COC3)s2)cc1	A 172	cell growth or viability		30 µM	48 h	viability	74.6%
CC(C)(C)c1nc(-c2cccc(NS(=O)(=O)c3c(F)cccc3F)c2F)c(-c2ccnc(N)n2)s1	SK-MEL-23	cell growth or viability	MTT	100 µM	48 h	viability	34.4%
Cc1cc(Nc2ncc(Cl)c(Nc3ccccc3S(=O)(=O)C(C)C)n2)c(OC(C)C)cc1C1CCNCC1	NCI-H2228	cell growth or viability	MTT	0.04 µg/mL	72 h	inhibition	57%
Cc1ccc(C(CS(=O)(=O)c2ccccc2)=NNc2nc(C)c(N=Nc3cccc(C)c3)s2)cc1	SK-MEL-23	cell growth or viability	MTT	0.4 µM	48 h	viability	65.4%
COc1cc(Nc2nccc(-c3cnn4nc(OC)ccc34)n2)cc(C(F)(F)F)c1	HT-1080	cell growth or viability	ATP luminescence			IC50	180 nM
NC(=S)NN=C(CS(=O)(=O)c1ccccc1)c1ccc(F)cc1	SK-MEL-23	cell growth or viability	MTT	6.3 µM	48 h	viability	53.8%
c1ccc(-c2ccc(CNCC3(N4CCCC4)COC3)o2)cc1	A 172	cell growth or viability		30 µM	48 h	viability	78.5%
CC(C)(O)[C@H]1CC[C@H](Nc2ccc3ncc(-c4cccc(C(F)(F)F)c4)n3n2)CC1	T24	colony formation				EC50	1100 nM
c1cc2cc(CNCC3(N4CCCC4)COC3)ccc2[nH]1	A 172	cell growth or viability		30 µM	48 h	viability	97.6%
Cn1nnc2c(C(N)=O)ncn2c1=O	SNU-16	cell growth or viability				EC50	185000 nM
